In the library only some 2.2% were active in any assay of this set; here they are far more common.
IMP-1 inhibitor: blocks Pseudomonas aeruginosa IMP-1 metallo-beta-lactamase. 290,000 compounds, 0.45% hits. inhibition, % at 5.6 µM. AID 1556. purified IMP-1, nitrocefin hydrolysis, epi-absorbance fluorescence;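 active means inhibition above the mean plus 3 SD of all compounds in the same screening run, cut at about 4.5% in these data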;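 further: 0% = IMP-1 with DMSO and 100% = DMSO wells lacking enzyme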
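Assay system: purified recombinant IMP-1 beta-lactamase. Input: IMP-1 0.2 nM before substrate addition. Buffer or medium: Zinc- and detergent-supplemented HEPES buffer, pH 7.1. Schedule: 25 °C, 15 min preincubation, 25 min reaction. Signal: Epi-absorbance fluorescence, 480 nm excitation, 530 nm emission. Evaluation: percent inhibition from optical density relative to buffer-blank wells.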
CR mimetic SO: lowers age-related superoxide in aged yeast cells. superoxide response (% of plate mean), % at 10 µM. AID 2690. S. cerevisiae aged cells, superoxide DHE fluorescence; active compounds read low. 330,000 compounds, 0.18% hits;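 active means superoxide response under a set limit, about three screen SD below normal, cut at about 65% in these data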;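 further: yeast aged for seven days with compound at 30 °C before DHE staining; 100% = average MFI of all compound-treated wells on the plate with controls excluded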
PvdQ acylase: blocks Pseudomonas aeruginosa PvdQ acylase activity | purified PvdQ acylase, fluorescence plate reader | inhibition, % at 10 µM | 340,000 compounds, 0.063% hits | AID 488965; in the data active means inhibition above about 30%, passing the limit was not always enough;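 further: 0% = vehicle neutral wells and 100% = reference inhibitor wells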
VIM-2 inh: inhibitors of Pseudomonas aeruginosa VIM-2 metallo-beta-lactamase | purified VIM-2, nitrocefin hydrolysis, epi-absorbance fluorescence | inhibition, % at 5.6 µM | 290,000 compounds, 0.89% hits | AID 1527;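 active means inhibition above the mean of all tested compounds plus 3 SD, cutoff set per screening run, cut at about 7.5% in these data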;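 further: red hydrolysis product quenches plate fluorescence so inhibitors raise well fluorescence; 0% = enzyme with DMSO and 100% = DMSO without enzyme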
PHOSPHO1 inh: blocks human PHOSPHO1 phosphatase activity; Q8TCT1; 290,000 compounds, 1.1% hits; recombinant PHOSPHO1, absorbance phosphatase assay; inhibition, % at 13.3 µM; AID 1565; in the data active means inhibition above about 60%
Target sequence (Q8TCT1 whole entry, looked up): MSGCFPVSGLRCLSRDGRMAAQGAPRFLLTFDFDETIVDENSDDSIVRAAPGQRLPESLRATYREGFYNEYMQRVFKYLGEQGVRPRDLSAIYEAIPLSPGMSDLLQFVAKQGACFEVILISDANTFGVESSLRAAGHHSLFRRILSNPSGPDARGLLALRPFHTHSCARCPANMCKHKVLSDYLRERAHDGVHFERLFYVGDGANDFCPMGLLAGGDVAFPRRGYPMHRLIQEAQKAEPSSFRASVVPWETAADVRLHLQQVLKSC
An asterisk follows results filed as active.

For O=C(CCCn1c(=S)[nH]c2cc3c(cc2c1=O)OCO3)NCc1ccccc1Cl the results were IMP-1 inhibitor 14*, CR mimetic SO 99, PvdQ acylase -9, VIM-2 inh -4 and PHOSPHO1 inh -34.
For CC1CCCC(C)N1C(=O)COC(=O)c1cncc(Br)c1 (configuration not stated) the results were CR mimetic SO 85 and PvdQ acylase 6.
`Cc1cc2oc(=O)c(CC(=O)NCCCO)c(C)c2c2occ(C(C)(C)C)c12` gave IMP-1 inhibitor -3, CR mimetic SO 103, PvdQ acylase 7, VIM-2 inh -2 and PHOSPHO1 inh 28.
Screening CC1(c2ccccc2Br)NC(=O)N(CC(=O)NC2CCCCC2)C1=O (configuration not stated) returned CR mimetic SO 76 and PvdQ acylase -20.
Screening O=Cc1coc2ccc3ccccc3c2c1=O returned IMP-1 inhibitor 36*, CR mimetic SO 101, PvdQ acylase -8, VIM-2 inh 3 and PHOSPHO1 inh 8.
`O=C(Cc1ccccc1)Nc1ccccc1C(=O)Nc1ccccc1` gave IMP-1 inhibitor -5, CR mimetic SO 88, PvdQ acylase -5, VIM-2 inh -1 and PHOSPHO1 inh -11.
CN(C(=O)CCNC(=O)Cn1cnc2ccccc2c1=O)c1ccccc1F was read as IMP-1 inhibitor -2, CR mimetic SO 95, PvdQ acylase 15, VIM-2 inh -3 and PHOSPHO1 inh 28.
`COc1ccc(C(=O)Nn2c(C)nc3ccccc3c2=O)cc1[N+](=O)[O-]` gave IMP-1 inhibitor 0, CR mimetic SO 99, PvdQ acylase 0, VIM-2 inh -1 and PHOSPHO1 inh 23.
CC1=NN(c2ccc(Cl)c(C(=O)O)c2)C(=O)/C1=C\c1ccc(-c2ccc(C(=O)O)cc2)o1 was read as IMP-1 inhibitor 7.7*, PvdQ acylase -3, VIM-2 inh -2 and PHOSPHO1 inh -114.
Screening CCCCCN(C(=O)CCC(=O)OCCOc1cccc(C)c1)c1c(N)n(CCCC)c(=O)[nH]c1=O returned CR mimetic SO 94 and PvdQ acylase 0.
O=C(O)CC(C(=O)O)N1C(=O)/C(=C/c2ccc(-c3nc4ccccc4s3)o2)SC1=S (configuration not stated) was read as IMP-1 inhibitor 5.6*, CR mimetic SO 102, PvdQ acylase 6, VIM-2 inh -1 and PHOSPHO1 inh 11.
Cc1ccc(-n2nc(C)c3c2C(Br)C(C)(C)CC3=O)nc1 (configuration not stated) was read as PvdQ acylase 8.
`CCCN1CCc2c(sc(NC(=O)c3ccc(S(=O)(=O)N(C)c4ccccc4)cc3)c2C(=O)NC)C1` gave IMP-1 inhibitor 9.6*, CR mimetic SO 102, PvdQ acylase -6, VIM-2 inh 5 and PHOSPHO1 inh 28.
For COc1ccc(NC(=O)CNC(=O)C2CCCCC2)cc1OC the results were CR mimetic SO 114 and PvdQ acylase -1.
Screening CC(=O)N1N=C(c2ccc(C)cc2)OC1c1cccnc1 (configuration not stated) returned IMP-1 inhibitor -2, CR mimetic SO 95, PvdQ acylase -5, VIM-2 inh -1 and PHOSPHO1 inh 61*.
COc1ccc(CCNC(=O)COC(=O)c2cc(S(=O)(=O)N3CCOCC3)ccc2C)cc1OC was read as CR mimetic SO 87 and PvdQ acylase -9.
`O=C1NC(c2ccccc2)N=C2Oc3ccccc3C=C12` (configuration not stated) gave PvdQ acylase -12.
`CCOC(=O)C(NC=O)(NC(C)(C)C)C(=O)OCC` gave IMP-1 inhibitor 4.8*, CR mimetic SO 98, PvdQ acylase -9, VIM-2 inh -2 and PHOSPHO1 inh 4.
CC1(C)C(C#N)=C(N)Oc2c1c(=O)oc1ccccc21 was read as IMP-1 inhibitor 4.9*, CR mimetic SO 93, PvdQ acylase -2, VIM-2 inh 1 and PHOSPHO1 inh 30.
`O=C(COC(=O)Cc1c(F)cccc1Cl)NCc1ccc2c(c1)OCO2` gave CR mimetic SO 93 and PvdQ acylase -3.
COc1ccc(C(=O)CC2OC(=O)c3ccccc32)cc1OC (configuration not stated) was read as IMP-1 inhibitor 4.9*, CR mimetic SO 104, PvdQ acylase -9, VIM-2 inh 0 and PHOSPHO1 inh 1.
Cc1ccc2nc3c(cc(C(=O)NCC4CCCO4)c(=N)n3C3CCCC3)c(=O)n2c1 (configuration not stated) was read as IMP-1 inhibitor -5, CR mimetic SO 113, PvdQ acylase -46, VIM-2 inh 7.9* and PHOSPHO1 inh 4.
CCN(CC)S(=O)(=O)c1cccc(NC(=O)CCNC(=O)NC23CC4CC(CC(C4)C2)C3)c1 was read as CR mimetic SO 95 and PvdQ acylase -14.
Screening Cn1c(=O)oc2cc(S(=O)(=O)Nc3ccccc3)ccc21 returned IMP-1 inhibitor 0, CR mimetic SO 90, PvdQ acylase 13, VIM-2 inh -3 and PHOSPHO1 inh 21.
For Fc1cccc(Cl)c1-c1nnc2ccc3ccccc3n12 the results were IMP-1 inhibitor -3, CR mimetic SO 89, PvdQ acylase -2, VIM-2 inh -1 and PHOSPHO1 inh 6.
Screening CCn1c(Cn2nnc(-c3ccccc3)n2)nnc1SCC(=O)Nc1ccc(N(C)C)cc1 returned IMP-1 inhibitor -2, CR mimetic SO 100, PvdQ acylase -4, VIM-2 inh -1 and PHOSPHO1 inh 78*.
For Cc1ccc(NC(=O)CSCC(=O)NCCc2ccccc2)c(C)c1 the results were CR mimetic SO 114 and PvdQ acylase -7.
Oc1ccc(/C=N/N(Cc2ccccc2)c2ccccc2)c(O)c1O was read as IMP-1 inhibitor 5.1*, PvdQ acylase -15, VIM-2 inh 1 and PHOSPHO1 inh -7.
Screening Cc1cc(C(=O)NN)c(C)o1 returned IMP-1 inhibitor -1, CR mimetic SO 102, PvdQ acylase -1, VIM-2 inh -1 and PHOSPHO1 inh 61*.
`Cc1cc(-c2n[nH]c(=S)n2/N=C/c2cccc(O)c2)n[nH]1` gave IMP-1 inhibitor -3, CR mimetic SO 65*, PvdQ acylase -15, VIM-2 inh -2 and PHOSPHO1 inh -80.
`Nc1ccc(OCc2ccccc2)cc1[N+](=O)[O-]` gave PvdQ acylase 37*.
For Cc1ccc(C2CC(c3ccccc3)=NN2C(=S)Nc2ccccc2)o1 (configuration not stated) the results were IMP-1 inhibitor -5, CR mimetic SO 89, PvdQ acylase -8, VIM-2 inh -7 and PHOSPHO1 inh 88*.

Screens (PubChem)
